Data as given in PubChem BioAssay.
Active and inactive are the calls of the source.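 The calls were made as follows, unless noted: active = Her2 level under about 52% in both replicate screens, with viability over 70% of control (limit read from the data); inconclusive = Her2 under the limit in one screen only, or viability under 70%; inactive = Her2 level above the set limit.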

Legend:
[1] = reducers of endogenous Her2 protein level, primary screen, SKBR3 breast tumor cells, AlphaScreen, ATP viability (AID 461); conditions: 18-24 h, measured here: SKBR3 viability, ATP luminescence, at 10 µM;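 as to Her2 level: lower value means less Her2 protein in the cells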;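 as to viability: percent of carrier control wells set as 100% viability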
[2] = target: Receptor tyrosine-protein kinase erbB-2 (Homo sapiens) (UniProt P04626); assay: as above; conditions: 18-24 h, at 10 µM, stronger effect = lower value
Sequence of Receptor tyrosine-protein kinase erbB-2 (Homo sapiens) (P04626 whole entry, looked up): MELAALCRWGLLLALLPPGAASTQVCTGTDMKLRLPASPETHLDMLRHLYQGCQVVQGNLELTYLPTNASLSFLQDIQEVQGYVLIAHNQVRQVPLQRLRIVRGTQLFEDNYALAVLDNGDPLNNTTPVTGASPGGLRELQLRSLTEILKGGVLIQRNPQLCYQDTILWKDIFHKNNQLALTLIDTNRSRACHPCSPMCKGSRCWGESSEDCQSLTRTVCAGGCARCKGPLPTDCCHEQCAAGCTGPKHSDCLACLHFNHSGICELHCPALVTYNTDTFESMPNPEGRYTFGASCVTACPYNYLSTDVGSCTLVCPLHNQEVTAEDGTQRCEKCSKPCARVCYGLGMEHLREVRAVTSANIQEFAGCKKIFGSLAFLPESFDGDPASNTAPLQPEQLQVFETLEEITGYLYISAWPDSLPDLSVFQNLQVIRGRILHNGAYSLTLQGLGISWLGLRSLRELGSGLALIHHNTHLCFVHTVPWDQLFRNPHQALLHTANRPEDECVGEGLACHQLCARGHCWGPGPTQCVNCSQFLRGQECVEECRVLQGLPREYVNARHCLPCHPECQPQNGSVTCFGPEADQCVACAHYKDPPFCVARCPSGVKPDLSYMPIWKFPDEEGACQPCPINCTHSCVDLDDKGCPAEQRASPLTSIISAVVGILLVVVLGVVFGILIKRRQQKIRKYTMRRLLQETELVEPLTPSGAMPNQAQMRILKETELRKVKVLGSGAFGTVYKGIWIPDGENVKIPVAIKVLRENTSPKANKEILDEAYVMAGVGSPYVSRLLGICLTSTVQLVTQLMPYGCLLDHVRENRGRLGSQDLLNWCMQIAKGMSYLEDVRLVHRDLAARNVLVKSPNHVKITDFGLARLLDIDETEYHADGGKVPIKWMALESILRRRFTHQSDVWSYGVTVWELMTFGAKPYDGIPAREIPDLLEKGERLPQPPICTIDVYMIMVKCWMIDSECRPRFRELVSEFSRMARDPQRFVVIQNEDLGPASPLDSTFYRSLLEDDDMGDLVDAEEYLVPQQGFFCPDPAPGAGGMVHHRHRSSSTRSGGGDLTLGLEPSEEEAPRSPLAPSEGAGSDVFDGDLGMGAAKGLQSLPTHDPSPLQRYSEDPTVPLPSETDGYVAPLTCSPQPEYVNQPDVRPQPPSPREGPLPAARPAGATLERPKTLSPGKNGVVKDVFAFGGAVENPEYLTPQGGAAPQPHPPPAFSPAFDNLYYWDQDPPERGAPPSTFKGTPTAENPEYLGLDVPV

[3] = SK-BR-3 cell growth inhibitors, pilot screen, 24 h, human (AID 572;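 active = viability at or below 10% of carrier control in both of two separate runs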;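 also: compound exposure lasted between 18 and 24 h rather than exactly 24 h; 100% = carrier-treated control wells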); conditions: SK-BR-3 viability, CellTiter-Glo luminescence, at 10 µM, stronger effect = lower value
[4] = HUVEC growth inhibition – cell-based, human, primary screen (AID 575;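 active = viability at or below 30% in both replicate assays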;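 also: 100% = median of untreated cell wells with 0.1% DMSO on each plate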); conditions: HUVEC proliferation, CellTiter-Glo luminescence, 72 h; at 10 µM; stronger effect = lower value
Method in brief: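 System – primary HUVEC, no more than 12 passages · Medium – Low-serum (2% FBS) EBM, supplemented · Times – 72 h exposure, 37 °C, 5% CO2, 30 min RT equilibration · Measured by – luminescent ATP assay · Read-out – % viability relative to median vehicle-well signal on each plate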

[5] = growth inhibitors of H69AR lung tumor, primary screen, human, duplicate replicates (AID 580;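 active = viability at or under a set limit in both replicates, limit being median viability minus 3 SD, cut at about 48% in these data, passing the limit was not always enough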;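 also: 100% = mean luminescence of untreated wells and 0% = no signal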); conditions: H69AR lung tumor cells viability, ATP luminescence, 72 h; at 10 µM; stronger effect = lower value
[6] = reversal of MRP1-mediated doxorubicin resistance, pilot screen, H69AR cells, doxorubicin co-treatment (AID 601;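 active = viability loss from added drug above about 55%, and viability with drug at most 40%, in both replicates, limit read from the data, passing the limit was not always enough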); conditions: CellTiter-Glo, 72 h, at 10 µM; for differential viability (reversal): stronger effect = higher value
[7] = 384-well plate pilot, post-Golgi transport modulator project, inhibition of yeast transport mutant growth (AID 636; in the data active = inhibition above about 31%); conditions: absorbance 615 nm, about 18 h, stronger effect = higher value
[8] = growth suppression of yeast trafficking mutant, preliminary HTS, modulators of trafficking downstream of Golgi apparatus project, 1536-format plate, OD 615 nm (AID 637; in the data active = inhibition above about 30%); conditions: yeast transport mutant growth, absorbance 615 nm, 18 h; stronger effect = higher value
[9] = H69AR cells + 2 uM doxorubicin, measured here: viability with 2 uM doxorubicin, stronger effect = lower value
[10] = H69AR cells, compound alone cytotoxicity

SMILES | viability [1] [%] | Her2 level [2] | viability [3] | viability [4] | viability [5] | differential viability (reversal) ([6]; H69AR cells + 2 uM doxorubicin) | viability [6, 9] [%] | viability [6, 10] [%] | inhibition [7] | inhibition [8]
CCOC(=O)C(NC(C)=O)(NS(=O)(=O)c1ccccc1)C(F)(F)F (stereo not given) | 122 | 101% (inactive) | 122% (inactive) | 101% (inactive) | 100% (inactive) | 5.89% (inactive) | 94.2 | 100 | -4.16% (inactive) | 1.59% (inactive)
Cc1cccc(OCC(=O)N(Cc2cccs2)C2CCS(=O)(=O)C2)c1C (stereo not given) | 96.5 | 83.5% (inactive) | 96.5% (inactive) | 72.8% (inactive) | 94.6% (inactive) | 3.22% (inactive) | 91.4 | 94.6 | -6.35% (inactive) | 3.02% (inactive)
O=S(=O)(c1ccc(OCC(O)CN2CCC(Cc3ccccc3)CC2)cc1)N1CCOCC1 (stereo not given) | 81.5 | 81.5% (inactive) | 81.5% (inactive) | 73.4% (inactive) | 84.8% (inactive) | -9.48% (inactive) | 94.2 | 84.8 | -6.45% (inactive) | -5.24% (inactive)
O=C(NCCCn1ccnc1)c1cnn2c1NC(c1ccccc1)CC2C(F)(F)F (stereo not given) | 93.5 | 139% (inactive) | 93.5% (inactive) | 88.5% (inactive) | 105% (inactive) | 1.64% (inactive) | 103 | 105 | -0.26% (inactive) | -15% (inactive)
CC(C)Nc1ncnc2c1cnn2-c1ccccc1 | 95.5 | 104% (inactive) | 95.5% (inactive) | 88.3% (inactive) | 94.7% (inactive) | 4.19% (inactive) | 90.5 | 94.7 | 0% (inactive) | -8.33% (inactive)
CCC(C)(C(=O)NC1CCCC1)N(C(=O)c1cnccn1)c1c(C)n(C)n(-c2ccccc2)c1=O (stereo not given) | 97 | 124% (inactive) | 97% (inactive) | 94.4% (inactive) | 91.4% (inactive) | 0.145% (inactive) | 91.2 | 91.4 | 2.34% (inactive) | -7.38% (inactive)
Cc1cccc(N2CN=c3s/c(=C\c4ccncc4)c(=O)n3C2)c1 | 86.5 | 68% (inactive) | 86.5% (inactive) | 77.4% (inactive) | 80.8% (inactive) | -10.2% (inactive) | 91 | 80.8 | -1.32% (inactive) | -2.42% (inactive)
O=C(NCc1ccco1)c1cccn2c(=O)c3sccc3nc12 | 104 | 74.5% (inactive) | 104% (inactive) | 82.5% (inactive) | 58.4% (inactive) | -24% (inactive) | 82.4 | 58.4 | -1.2% (inactive) | -7.87% (inactive)
C[C@H](NC(=O)OC(C)(C)C)C(=O)NCC1CCC(C(=O)O)CC1 (stereo not given in full) | 101 | 97% (inactive) | 101% (inactive) | 103% (inactive) | 108% (inactive) | 11.7% (inactive) | 96.4 | 108 | -5.73% (inactive) | -1.29% (inactive)
Cc1cc(-c2ccccc2)nc2cc(C(=O)NCCCn3ccnc3)nn12 | 104 | 103% (inactive) | 104% (inactive) | 98.8% (inactive) | 88.2% (inactive) | 8.86% (inactive) | 79.3 | 88.2 | -6.13% (inactive) | -1.45% (inactive)
CCOc1nc2ccccc2nc1NS(=O)(=O)c1ccccc1 | 83 | 75% (inactive) | 83% (inactive) | 91.3% (inactive) | 88.5% (inactive) | 0.49% (inactive) | 88 | 88.5 | -2.24% (inactive) | 3.82% (inactive)
COCCCNC(=O)c1ccccc1NS(=O)(=O)c1ccc(C)cc1 | 91 | 98% (inactive) | 91% (inactive) | 92.1% (inactive) | 101% (inactive) | 9.35% (inactive) | 91.2 | 101 | -4.27% (inactive) | -5.24% (inactive)
CCCn1cnc2c(c1=O)c1nc3ccccc3nc1n2Cc1ccccc1OC | 99 | 97% (inactive) | 99% (inactive) | 91.9% (inactive) | 86.4% (inactive) | -1.82% (inactive) | 88.2 | 86.4 | -7.11% (inactive) | -2.22% (inactive)
C=C(c1cccc2ccccc12)P(=O)(O)O | 116 | 99.5% (inactive) | 116% (inactive) | 104% (inactive) | 92.9% (inactive) | 6.39% (inactive) | 86.5 | 92.9 | -6.45% (inactive) | 4.75% (inactive)
O=C(CS(=O)(=O)c1cn(Cc2ccc(Cl)cc2)c2ccccc12)N1CCCC1 | 81.5 | 92% (inactive) | 81.5% (inactive) | 88.2% (inactive) | 79.3% (inactive) | -3.04% (inactive) | 82.3 | 79.3 | -5.2% (inactive) | 1% (inactive)
Cc1[nH]c2ccccc2c(=O)c1CN(C)Cc1ccccc1 | 92.5 | 95% (inactive) | 92.5% (inactive) | 100% (inactive) | 91.8% (inactive) | 2.49% (inactive) | 89.3 | 91.8 | -4.21% (inactive) | -0.98% (inactive)
